These results are taken from ChEMBL document CHEMBL1156952, “Synthesis and biological evaluations of novel bendazac lysine analogues as potent anticataract agents” (Bioorg Med Chem Lett, 2010).

Each structure is given as a SMILES string.

The nature of data set [1]: Aqueous solubility of the compound. The class given is physicochemical. The following applies: water (aqueous).
Data set [2] is described as follows: Anticataract activity against FeCl3/H2O2-induced cataract in rabbit lens assessed as absence of opacificaion at 0.5 mM treated 1 hr before FeCl3/H2O2 challenge measured after 24 hrs. The class given is functional, Oryctolagus cuniculus, Lens of camera-type eye.
Data set [3] is described as follows: Anticataract activity against FeCl3/H2O2-induced cataract in rabbit lens assessed as slight degree of opacificaion at 0.5 mM treated 1 hr before FeCl3/H2O2 challenge measured after 24 hrs. The data set is classed as functional, Oryctolagus cuniculus, Lens of camera-type eye.
The nature of data set [4]: Anticataract activity against FeCl3/H2O2-induced cataract in rabbit lens assessed as middle degree of opacificaion at 0.5 mM treated 1 hr before FeCl3/H2O2 challenge measured after 24 hrs. The class given is functional, Oryctolagus cuniculus, Lens of camera-type eye.
Data set [5] in a line: Anticataract activity against FeCl3/H2O2-induced cataract in rabbit lens assessed as extensive mature nuclear opacity at 0.5 mM treated 1 hr before FeCl3/H2O2 challenge measured after 24 hrs. The class given is functional, Oryctolagus cuniculus, Lens of camera-type eye.
The nature of data set [6]: Anticataract activity against FeCl3/H2O2-induced cataract in rat lens assessed as absence of opacificaion at 0.5 mM treated 1 hr before FeCl3/H2O2 challenge measured after 24 hrs. The class given is functional, Lens of camera-type eye. Summed up:
(§1)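 Isolated rat lenses were cultured in DMEM and challenged with FeCl3 (0.02%) plus H2O2 (0.5%). Compounds were added at 0.5 mM to the medium of transparent lenses, with a challenged, untreated control. Lenses were scored as the percentage at each opacification grade (−, +, ++, +++).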

Data set [7] can be described thus: Anticataract activity against FeCl3/H2O2-induced cataract in rat lens assessed as slight degree of opacificaion at 0.5 mM treated 1 hr before FeCl3/H2O2 challenge measured after 24 hrs. The class given is functional, Lens of camera-type eye. Summed up: as §1
A short description of data set [8]: Anticataract activity against FeCl3/H2O2-induced cataract in rat lens assessed as middle degree of opacificaion at 0.5 mM treated 1 hr before FeCl3/H2O2 challenge measured after 24 hrs. The class given is functional, Lens of camera-type eye. The method, boiled down:
as §1

Data set [9] can be described thus: Anticataract activity against FeCl3/H2O2-induced cataract in rat lens assessed as extensive mature nuclear opacity at 0.5 mM treated 1 hr before FeCl3/H2O2 challenge measured after 24 hrs. The data set is classed as functional, Lens of camera-type eye. Summed up:
as §1

Data set [10] can be described thus: Anticataract activity against FeCl3/H2O2-induced cataract in rabbit lens assessed as absence of opacificaion at 10 mM treated 1 hr before FeCl3/H2O2 challenge measured after 24 hrs. The data set is classed as functional, Oryctolagus cuniculus, Lens of camera-type eye.
Data set [11] is described as follows: Anticataract activity against FeCl3/H2O2-induced cataract in rabbit lens assessed as slight degree of opacificaion at 10 mM treated 1 hr before FeCl3/H2O2 challenge measured after 24 hrs. The data set is classed as functional, Oryctolagus cuniculus, Lens of camera-type eye.
Data set [12] can be described thus: Anticataract activity against FeCl3/H2O2-induced cataract in rabbit lens assessed as middle degree of opacificaion at 10 mM treated 1 hr before FeCl3/H2O2 challenge measured after 24 hrs. The class given is functional, Oryctolagus cuniculus, Lens of camera-type eye.
The nature of data set [13]: Anticataract activity against FeCl3/H2O2-induced cataract in rabbit lens assessed as extensive mature nuclear opacity at 10 mM treated 1 hr before FeCl3/H2O2 challenge measured after 24 hrs. The data set is classed as functional, Oryctolagus cuniculus, Lens of camera-type eye.
The nature of data set [14]: Anticataract activity against FeCl3/H2O2-induced cataract in rabbit lens assessed as absence of opacificaion at 5 mM treated 1 hr before FeCl3/H2O2 challenge measured after 24 hrs. The class given is functional, Oryctolagus cuniculus, Lens of camera-type eye.
Data set [15] in a line: Anticataract activity against FeCl3/H2O2-induced cataract in rabbit lens assessed as slight degree of opacificaion at 5 mM treated 1 hr before FeCl3/H2O2 challenge measured after 24 hrs. The data set is classed as functional, Oryctolagus cuniculus, Lens of camera-type eye.
Data set [16] can be described thus: Anticataract activity against FeCl3/H2O2-induced cataract in rabbit lens assessed as middle degree of opacificaion at 5 mM treated 1 hr before FeCl3/H2O2 challenge measured after 24 hrs. The class given is functional, Oryctolagus cuniculus, Lens of camera-type eye.
Data set [17] is described as follows: Anticataract activity against FeCl3/H2O2-induced cataract in rabbit lens assessed as extensive mature nuclear opacity at 5 mM treated 1 hr before FeCl3/H2O2 challenge measured after 24 hrs. The class given is functional, Oryctolagus cuniculus, Lens of camera-type eye.
Data set [18] is described as follows: Anticataract activity against FeCl3/H2O2-induced cataract in rabbit lens assessed as absence of opacificaion at 15 mM treated 1 hr before FeCl3/H2O2 challenge measured after 24 hrs. The data set is classed as functional, Oryctolagus cuniculus, Lens of camera-type eye.
Data set [19] can be described thus: Anticataract activity against FeCl3/H2O2-induced cataract in rabbit lens assessed as slight degree of opacificaion at 15 mM treated 1 hr before FeCl3/H2O2 challenge measured after 24 hrs. The data set is classed as functional, Oryctolagus cuniculus, Lens of camera-type eye.
A short description of data set [20]: Anticataract activity against FeCl3/H2O2-induced cataract in rabbit lens assessed as middle degree of opacificaion at 15 mM treated 1 hr before FeCl3/H2O2 challenge measured after 24 hrs. The class given is functional, Oryctolagus cuniculus, Lens of camera-type eye.
Data set [21] can be described thus: Anticataract activity against FeCl3/H2O2-induced cataract in rabbit lens assessed as extensive mature nuclear opacity at 15 mM treated 1 hr before FeCl3/H2O2 challenge measured after 24 hrs. The data set is classed as functional, Oryctolagus cuniculus, Lens of camera-type eye.
Data set [22] is filed under the species Oryctolagus cuniculus. Kind of data set: Induction of water-solvent protein level in rabbit lens homogenates at 5 mM (Rvb= 7.40 +/-0.73 mg/mL). As to conditions: Lens of camera-type eye. The class given is functional, tissue-based. The method, boiled down: (§2)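 Rabbit lenses were cultured in DMEM under FeCl3 (0.02%) plus H2O2 (2%) challenge, with compound at 5, 10 or 15 mM in the medium. Each group's lenses were then homogenized. Water-soluble protein, total antioxidant capacity and malondialdehyde were each measured in the homogenate with a reagent kit.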

The species named for data set [23] is Oryctolagus cuniculus. Kind of data set: Induction of total-antioxidant capacity level in rabbit lens homogenates at 5 mM (Rvb= 0.04 u/mg). The class given is functional, tissue-based. The following applies: Lens of camera-type eye. Summed up:
as §2

For data set [24], the species on record is Oryctolagus cuniculus. In words: Reduction of malondialdehyde level in rabbit lens homogenates at 5 mM (Rvb= 0.46 +/-0.27 nmol/mg). The data set is classed as functional, tissue-based. The following applies: Lens of camera-type eye. Summed up:
as §2

For data set [25], the species on record is Oryctolagus cuniculus. In words: Anticataract activity against FeCl3/H2O2-induced cataract in rabbit lens treated 1 hr before FeCl3/H2O2 challenge measured after 24 hrs. The following applies: Lens of camera-type eye. The class given is functional, tissue-based.
For data set [26], the species on record is Oryctolagus cuniculus. In words: Induction of total-antioxidant capacity level in rabbit lens homogenates at 10 mM (Rvb= 0.04 u/mg). The data set is classed as functional, tissue-based. As to conditions: Lens of camera-type eye. Summed up:
as §2

The species named for data set [27] is Oryctolagus cuniculus. Kind of data set: Induction of total-antioxidant capacity level in rabbit lens homogenates at 15 mM (Rvb= 0.04 u/mg). The class given is functional, tissue-based. As to conditions: Lens of camera-type eye. The method, boiled down: as §2
The species entered for data set [28] is Oryctolagus cuniculus. Kind of data set: Reduction of malondialdehyde level in rabbit lens homogenates at 10 mM (Rvb= 0.46 +/-0.27 nmol/mg). The class given is functional, tissue-based. The following applies: Lens of camera-type eye. Summed up: as §2
The species entered for data set [29] is Oryctolagus cuniculus. In words: Reduction of malondialdehyde level in rabbit lens homogenates at 15 mM (Rvb= 0.46 +/-0.27 nmol/mg). The data set is classed as functional, tissue-based. As to conditions: Lens of camera-type eye. The method, boiled down: as §2

On to `N[C@@H](Cc1c[nH]cn1)C(=O)O.O=C(O)C(Oc1nn(Cc2ccccc2)c2ccccc12)C(=O)O` [listing 1 of 2 here], for which the concentration in solution in data set [1] (solubility) was 180 mg/mL. Moreover, the Activity is reported as 0% in data set [2]; 65% in data set [3]; 35% in data set [4]; 0% in data set [5]; 0% in data set [6]; 85% in [7]. In addition, the Activity in [8] is listed as 15%; in [9] it was 0%; in data set [10], 90%; in [11] it was 10%; in data set [12], 0%; in data set [13] it was 0%. Besides, the Activity in data set [14] is on record as 30%; in data set [15], 70%; in [16] it was 0%; in data set [17], 0%; in data set [18], 100%; in data set [19], 0%. Also, the Activity in data set [20] and in [21] was 0% throughout.
`O=C(O)COc1nn(Cc2ccccc2)c2ccccc12` registered a WSP level in the data set filed under Oryctolagus cuniculus [22] of 9.34 mg/mL. Also, in the data set filed under Oryctolagus cuniculus [23], the T-AOC level came out at 0.17 U/mg. In the data set listed under Oryctolagus cuniculus [24], this molecule displayed an MDA level of 0.22 nmol/mg.
`NCCCC[C@H](N)C(=O)O.O=C(O)COc1nn(Cc2ccccc2)c2ccccc12` [BENDAZAC LYSINE] gave a solubility in [1] of 93.8 mg/mL. The Activity was 0% in [2]; 75% in data set [3]; 25% in [4]; 0% in data set [5]; 0% in data set [6]; 55% in data set [7]. Also, the Activity in data set [8] stood at 40%; in data set [9], 5%; in data set [10], 20%; in [11], 65%; in data set [12] it was 15%; in data set [13], 0%.
Take `N[C@@H](Cc1c[nH]cn1)C(=O)O.O=C(O)C(Oc1nn(Cc2ccccc2)c2ccccc12)C(=O)O` [listing 2 of 2 here]: the Activity result in the data set filed under Oryctolagus cuniculus [25] was “Dose-dependent effect”. The WSP level in the data set filed under Oryctolagus cuniculus [22] came to 13 mg/mL. Moreover, the T-AOC level worked out at 0.21 U/mg in the data set listed under Oryctolagus cuniculus [23], 0.64 U/mg in the data set filed under Oryctolagus cuniculus [26] and 0.34 U/mg in the data set listed under Oryctolagus cuniculus [27]. The MDA level in the data set filed under Oryctolagus cuniculus [24] came out at 0.04 nmol/mg; in the data set listed under Oryctolagus cuniculus [28], 0.03 nmol/mg; in the data set filed under Oryctolagus cuniculus [29] it was 0.08 nmol/mg.
Turning to `O=C([O-])C(Oc1nn(Cc2ccccc2)c2ccccc12)C(=O)[O-].[Na+].[Na+]`, the solubility in [1] was 3 mg/mL. The Activity stood at 0% in [2]; 60% in data set [3]; 40% in [4]; 0% in [5]; 0% in data set [6]; 80% in [7]. In addition, the Activity in [8] is given as 20%; in data set [9], 0%.
`O=C([O-])C(Oc1nn(Cc2cccc(F)c2)c2ccccc12)C(=O)[O-].[Na+].[Na+]` had a solubility in [1] of 3.2 mg/mL. For the same molecule, the Activity in [2] was 0%; in data set [3] it was 80%; in data set [4], 20%; in data set [5] it was 0%; in [6] it was 0%; in data set [7] it was 60%. Further, the values for the Activity in data set [8] and in [9] were 35% and 5%, respectively.
